Assay results: ChEMBL document CHEMBL1255446, “Combinations of mutations in the connection domain of human immunodeficiency virus type 1 reverse transcriptase: assessing the impact on nucleoside and nonnucleoside reverse transcriptase inhibitor resistance” (2010)

Columns and labels:
Type in all cases: functional
[1] = test system: Human immunodeficiency virus 1; experiment: Antiviral activity against HIV1 with RT connection domain L100I/T369I/N348I mutant transfected in HEK293 cells assessed as inhibition of viral replication relative to HIV1 NL4-3
In short: (§1)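 Single-replication-cycle (PhenoSense) assay. Site-directed mutant RT pseudoviruses were made by cotransfecting 293 cells with RTV plasmid plus an amphotropic MLV Env plasmid, harvested at 48 h, and used to infect fresh 293 cells. Serial drug dilutions were added before infection. Luciferase was read ~72 h post-infection, % inhibition was computed, and EC50 was taken from the curves. Values are fold change versus NL4-3 reference run in the same experiment.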

[2] = test system: Human immunodeficiency virus 1; experiment: Antiviral activity against HIV1 with RT connection domain K103N/T369I mutant transfected in HEK293 cells assessed as inhibition of viral replication relative to HIV1 NL4-3; in short: as §1
[3] = test system: Human immunodeficiency virus 1; experiment: Antiviral activity against HIV1 with RT connection domain G190A/T369I mutant transfected in HEK293 cells assessed as inhibition of viral replication relative to HIV1 NL4-3; in short: as §1
[4] = test system: Human immunodeficiency virus 1; experiment: Antiviral activity against HIV1 with RT connection domain Y181C/N348I mutant transfected in HEK293 cells assessed as inhibition of viral replication relative to HIV1 NL4-3; in short: as §1
[5] = test system: Human immunodeficiency virus 1; experiment: Antiviral activity against HIV1 with RT connection domain K103N/T369I/N348I mutant transfected in HEK293 cells assessed as inhibition of viral replication relative to HIV1 NL4-3; in short: as §1
[6] = test system: Human immunodeficiency virus 1; experiment: Antiviral activity against HIV1 with RT connection domain G190S/N348I mutant transfected in HEK293 cells assessed as inhibition of viral replication relative to HIV1 NL4-3; in short: as §1
[7] = test system: Human immunodeficiency virus 1; experiment: Antiviral activity against HIV1 with RT connection domain T369V mutant transfected in HEK293 cells assessed as inhibition of viral replication relative to HIV1 NL4-3; in short: as §1
[8] = test system: Human immunodeficiency virus 1; experiment: Antiviral activity against HIV1 with RT connection domain G190A/N348Ib mutant transfected in HEK293 cells assessed as inhibition of viral replication relative to HIV1 NL4-3; in short: as §1
[9] = test system: Human immunodeficiency virus 1; experiment: Antiviral activity against HIV1 with RT connection domain K103N mutant transfected in HEK293 cells assessed as inhibition of viral replication relative to HIV1 NL4-3; in short: as §1
[10] = test system: Human immunodeficiency virus 1; experiment: Antiviral activity against HIV1 with RT connection domain N348I mutant transfected in HEK293 cells assessed as inhibition of viral replication relative to HIV1 NL4-3; in short: as §1
[11] = test system: Human immunodeficiency virus 1; experiment: Antiviral activity against HIV1 with RT connection domain L100I/N348I mutant transfected in HEK293 cells assessed as inhibition of viral replication relative to HIV1 NL4-3; in short: as §1
[12] = test system: Human immunodeficiency virus 1; experiment: Antiviral activity against HIV1 with RT connection domain G190S/T369I mutant transfected in HEK293 cells assessed as inhibition of viral replication relative to HIV1 NL4-3; in short: as §1
[13] = test system: Human immunodeficiency virus 1; experiment: Antiviral activity against HIV1 with RT connection domain T369I/N348I mutant transfected in HEK293 cells assessed as inhibition of viral replication relative to HIV1 NL4-3; in short: as §1
[14] = test system: Human immunodeficiency virus 1; experiment: Antiviral activity against HIV1 with RT connection domain G190A mutant transfected in HEK293 cells assessed as inhibition of viral replication relative to HIV1 NL4-3; in short: as §1
[15] = test system: Human immunodeficiency virus 1; experiment: Antiviral activity against HIV1 with RT connection domain Y181C/T369I/N348I mutant transfected in HEK293 cells assessed as inhibition of viral replication relative to HIV1 NL4-3; in short: as §1
[16] = test system: Human immunodeficiency virus 1; experiment: Antiviral activity against HIV1 with RT connection domain T369I mutant transfected in HEK293 cells assessed as inhibition of viral replication relative to HIV1 NL4-3; in short: as §1
[17] = test system: Human immunodeficiency virus 1; experiment: Antiviral activity against HIV1 with RT connection domain L100I/T369I mutant transfected in HEK293 cells assessed as inhibition of viral replication relative to HIV1 NL4-3; in short: as §1
[18] = test system: Human immunodeficiency virus 1; experiment: Antiviral activity against HIV1 with RT connection domain G190S/T369I/N348I mutant transfected in HEK293 cells assessed as inhibition of viral replication relative to HIV1 NL4-3; in short: as §1
[19] = test system: Human immunodeficiency virus 1; experiment: Antiviral activity against HIV1 with RT connection domain L100I mutant transfected in HEK293 cells assessed as inhibition of viral replication relative to HIV1 NL4-3; in short: as §1
[20] = test system: Human immunodeficiency virus 1; experiment: Antiviral activity against HIV1 with RT connection domain G190A/T369I/N348I mutant transfected in HEK293 cells assessed as inhibition of viral replication relative to HIV1 NL4-3; in short: as §1
[21] = test system: Human immunodeficiency virus 1; experiment: Antiviral activity against HIV1 with RT connection domain G190S mutant transfected in HEK293 cells assessed as inhibition of viral replication relative to HIV1 NL4-3; in short: as §1
[22] = test system: Human immunodeficiency virus 1; experiment: Antiviral activity against HIV1 with RT connection domain Y181C mutant transfected in HEK293 cells assessed as inhibition of viral replication relative to HIV1 NL4-3; in short: as §1
[23] = test system: Human immunodeficiency virus 1; experiment: Antiviral activity against HIV1 with RT connection domain K103N/N348I mutant transfected in HEK293 cells assessed as inhibition of viral replication relative to HIV1 NL4-3; in short: as §1
[24] = test system: Human immunodeficiency virus 1; experiment: Antiviral activity against HIV1 with RT connection domain Y181C/T369I mutant transfected in HEK293 cells assessed as inhibition of viral replication relative to HIV1 NL4-3; in short: as §1

`CC(C)Nc1cccnc1N1CCN(C(=O)c2cc3cc(NS(C)(=O)=O)ccc3[nH]2)CC1` [DELAVIRDINE] was tested, and the “fold change (FC)” value [1] was >250, the “fold change (FC)” value [2] was >250 and the “fold change (FC)” value [3] was 1.2. The “fold change (FC)” value [4] was >250, the “fold change (FC)” value [5] was >250 and the “fold change (FC)” value [6] was 0.9. The “fold change (FC)” value [7] was 5.5, the “fold change (FC)” value [8] was 1.1 and the “fold change (FC)” value [9] was 75.7. For the same compound, the “fold change (FC)” value [10] was 3.4, the “fold change (FC)” value [11] was 90.7 and the “fold change (FC)” value [12] was 0.6. The “fold change (FC)” value [13] was 29.8, the “fold change (FC)” value [14] was 0.3 and the “fold change (FC)” value [15] was >250. The “fold change (FC)” value [16] was 5.2, the “fold change (FC)” value [17] was 49.7 and the “fold change (FC)” value [18] was 6.9. The “fold change (FC)” value [19] was 34, the “fold change (FC)” value [20] was 5.9 and the “fold change (FC)” value [21] was 0.3. For the same compound, the “fold change (FC)” value [22] was 44.7, the “fold change (FC)” value [23] was >250 and the “fold change (FC)” value [24] was >250.

With `O=C1Nc2ccc(Cl)cc2[C@@](C#CC2CC2)(C(F)(F)F)O1` [EFAVIRENZ] the “fold change (FC)” value [1] was 137.7, the “fold change (FC)” value [2] was 164.1 and the “fold change (FC)” value [3] was 33.7. For the same compound, the “fold change (FC)” value [4] was 3.2, the “fold change (FC)” value [5] was >700 and the “fold change (FC)” value [6] was >700. For the same compound, the “fold change (FC)” value [7] was 3.1, the “fold change (FC)” value [8] was 26 and the “fold change (FC)” value [9] was 21.3. For the same compound, the “fold change (FC)” value [10] was 1.9, the “fold change (FC)” value [11] was 16 and the “fold change (FC)” value [12] was >700. For the same compound, the “fold change (FC)” value [13] was 8.1, the “fold change (FC)” value [14] was 5.2 and the “fold change (FC)” value [15] was 17. For the same compound, the “fold change (FC)” value [16] was 2.4, the “fold change (FC)” value [17] was 13.6 and the “fold change (FC)” value [18] was >700. For the same compound, the “fold change (FC)” value [19] was 9, the “fold change (FC)” value [20] was >700 and the “fold change (FC)” value [21] was 63. The “fold change (FC)” value [22] was 1.7, the “fold change (FC)” value [23] was 115 and the “fold change (FC)” value [24] was 4.

For `Cc1ccnc2c1NC(=O)c1cccnc1N2C1CC1` [NEVIRAPINE], the “fold change (FC)” value [1] was 56.3, the “fold change (FC)” value [2] was >400 and the “fold change (FC)” value [3] was >400. The “fold change (FC)” value [4] was >400, the “fold change (FC)” value [5] was >400 and the “fold change (FC)” value [6] was >400. For the same compound, the “fold change (FC)” value [7] was 9.2, the “fold change (FC)” value [8] was >400 and the “fold change (FC)” value [9] was 81. For the same compound, the “fold change (FC)” value [10] was 4.1, the “fold change (FC)” value [11] was 5.3 and the “fold change (FC)” value [12] was >400. The “fold change (FC)” value [13] was 58.6, the “fold change (FC)” value [14] was 127.7 and the “fold change (FC)” value [15] was >400. The “fold change (FC)” value [16] was 8.4, the “fold change (FC)” value [17] was 4.8 and the “fold change (FC)” value [18] was >400. The “fold change (FC)” value [19] was 2.1, the “fold change (FC)” value [20] was >400 and the “fold change (FC)” value [21] was 145. For the same compound, the “fold change (FC)” value [22] was 317, the “fold change (FC)” value [23] was >400 and the “fold change (FC)” value [24] was >400.

In the case of `Cc1cn([C@H]2C[C@H](N=[N+]=[N-])[C@@H](CO)O2)c(=O)[nH]c1=O` [ZIDOVUDINE], the “fold change (FC)” value [1] was 0.5, the “fold change (FC)” value [2] was 2.3 and the “fold change (FC)” value [3] was 1.7. The “fold change (FC)” value [4] was 0.7, the “fold change (FC)” value [5] was 7.9 and the “fold change (FC)” value [6] was 1.7. The “fold change (FC)” value [7] was 2.1, the “fold change (FC)” value [8] was 2 and the “fold change (FC)” value [9] was 1.1. The “fold change (FC)” value [10] was 2.4, the “fold change (FC)” value [11] was 0.3 and the “fold change (FC)” value [12] was 0.7. For the same compound, the “fold change (FC)” value [13] was 5.4, the “fold change (FC)” value [14] was 1.1 and the “fold change (FC)” value [15] was 2.2. The “fold change (FC)” value [16] was 2.7, the “fold change (FC)” value [17] was 0.2 and the “fold change (FC)” value [18] was 5.8. For the same compound, the “fold change (FC)” value [19] was 0.1, the “fold change (FC)” value [20] was 4.2 and the “fold change (FC)” value [21] was 0.8. The “fold change (FC)” value [22] was 0.3, the “fold change (FC)” value [23] was 2.6 and the “fold change (FC)” value [24] was 0.9.
